# KCNK9 inh: blocks the human KCNK9 two-pore domain potassium channel. AID 488922. 310,000 tested, 1.2% active. B-score at 10 µM. Q9NPC2. HEK293 KCNK9, FluxOR thallium flux fluorescence; active compounds read low;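 active means ratio B-score over 3 SD below the library mean, with starting fluorescence within 5 SD of its mean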;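 further: negative B-score means less thallium flux so channel inhibition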
# Target sequence (Q9NPC2 whole entry, looked up, the tested form may be a part): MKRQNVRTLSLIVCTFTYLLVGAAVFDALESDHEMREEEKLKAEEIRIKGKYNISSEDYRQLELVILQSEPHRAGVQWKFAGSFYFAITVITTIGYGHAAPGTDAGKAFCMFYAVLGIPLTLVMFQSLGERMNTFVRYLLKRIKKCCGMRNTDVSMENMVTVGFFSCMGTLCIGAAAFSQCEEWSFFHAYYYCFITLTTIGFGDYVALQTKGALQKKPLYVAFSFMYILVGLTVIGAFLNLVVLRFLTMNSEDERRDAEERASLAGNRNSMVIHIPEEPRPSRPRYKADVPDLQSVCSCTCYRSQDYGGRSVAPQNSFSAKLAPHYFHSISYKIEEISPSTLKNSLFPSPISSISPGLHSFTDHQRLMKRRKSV
# hERG rescue: compounds protecting human hERG from proarrhythmic drug block | Q12809 | CHO-hERG, FluxOR thallium flux, dofetilide IC70 present | activation (rescue from dofetilide block), less the hit threshold, % at 10 µM | 310,000 tested, 0.51% active | AID 1511;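 active means activation above the mean of controls blocked by dofetilide plus 5 SD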;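 further: thallium influx through hERG after potassium depolarization seen as dye fluorescence rise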
# KCNQ1 pot: human KCNQ1 channel potentiation or activation | CHO-K1 KCNQ1, thallium flux FluxOR fluorescence; active compounds read high | B-score at 10 µM | 310,000 tested, 0.35% active | AID 2648;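 active means fluorescence ratio B-score, a plate-corrected score, at least three library SD, with initial intensity B-score within 5 SD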
#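 assay system = CHO-K1 cells stably expressing KCNQ1 | medium = assay buffer, equal DMSO in all wells | timing = 37 °C overnight plating, 90-min dark dye load, 20-min compound pretreatment | measured by = kinetic FluxOR thallium fluorescence, 10-s 1-Hz baseline, 110-s post-stimulus read | measure = fluorescence change relative to baseline, converted to B score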
# KCNQ1 block: blocks the human KCNQ1 potassium channel; P51787; 310,000 tested, 1.3% active; AID 2642; B-score at 10 µM; CHO-K1 KCNQ1, FluxOR thallium flux fluorescence; active compounds read high;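 active means compounds whose thallium flux B-score, printed positive for inhibition, exceeds three library SD while starting fluorescence stays within three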;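 further: channel opened by potassium depolarization with thallium stimulus after 20 min compound exposure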
# KCNK3 block: human KCNK3 channel inhibition, primary screen; O14649; CHO-KCNK3 thallium flux, FluxOR fluorescence; active compounds read low; B-score at 10 µM; 340,000 tested, 0.84% active;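 active means B-score under library mean minus 4 SD, starting fluorescence ratio at most library mean plus 5 SD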;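 further: more negative B-score means stronger inhibition of thallium flux through KCNK3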
# Kir21 inh: inhibitors of mouse Kir2.1 inward-rectifier potassium channel; HEK293-Kir2.1, FluxOR thallium flux fluorescence; active compounds read low; B-score at 10 µM; 310,000 tested, 0.85% active; P35561;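 active means fluorescence ratio B-score at or below minus 3 SD of library scores, with starting-brightness B-score within 2 SD, cut at about -4.2 in these data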;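 further: channel flux triggered by added potassium and thallium sulfate stimulus; B-score of peak minus minimum fluorescence over baseline after thallium stimulus; more negative B-score means stronger Kir2.1 block with less thallium influx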
# KCNK9 block conf: human KCNK9 inhibitor confirmation; shares compounds with KCNK9 inh; HEK293 KCNK9 cells, FluxOR thallium flux fluorescence; inhibition, % at 10 µM; 4,900 tested, 43% active;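 active means thallium signal inhibited by more than 5 SD of the compound-free buffer control wells, on both duplicate plates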
# Kir2-1 spec: tests whether KCNK9 modulators also affect mouse Kir2.1; shares compounds with KCNK9 inh; Kir2.1 cells, FluxOR thallium flux fluorescence; inhibition, % at 10 µM; 4,900 tested, 4% active; AID 492993;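 active means thallium signal drop more than 5 SD beyond the mean of the no-compound control wells, seen in both duplicate plates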;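 further: signal is fluorescence rise after thallium addition divided by baseline fluorescence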
# HEK293 Tl ctr: non-induced cell nonspecific activity of KCNK9 modulators; shares compounds with KCNK9 inh; non-induced KCNK9-HEK293, FluxOR thallium flux; inhibition, % at 10 µM; 4,900 tested, 40% active;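 active means thallium signal drop beyond 5 SD of the untreated control mean, on both duplicate plates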
# A number is an active result; . = inactive; / = no result shown. Rows were chosen to be rich in hits. Some 3.7% of all compounds tested hit in one or more screens of this group.
SMILES,KCNK9 inh,hERG rescue,KCNQ1 pot,KCNQ1 block,KCNK3 block,Kir21 inh,KCNK9 block conf,Kir2-1 spec,HEK293 Tl ctr
CSc1ccc(/C=N/N2CCN(Cc3ccc(C)cc3C)CC2)cc1,.,.,.,.,.,.,.,.,.
Cc1cccc(C)c1NC(=S)N(C)CCc1ccccn1,.,.,.,.,.,.,/,/,/
COC(=O)C1=CN(c2cccc(Cl)c2)C=C(C(=O)OC)C1c1cccc(OC)c1,.,.,.,.,.,.,/,/,/
Cc1ccc(S(=O)(=O)NCCC2=CCCCC2)cc1,/,/,/,/,.,/,/,/,/
COCCN(Cc1nc(C(c2ccccc2)c2ccccc2)no1)C(C)C,-8.7,.,.,.,.,.,.,.,.
CCOC(=O)C1=C(C)N(CCC(=O)O)C(=O)NC1c1ccccc1Cl (stereo not drawn),.,.,.,.,.,.,/,/,/
O=C(Oc1ccc(-c2ccccc2)cc1)c1ccco1,/,/,/,/,.,/,/,/,/
COc1ccc(CN(C)C(=O)c2ccc(OCC(=O)Nc3cccc(C(F)(F)F)c3)c(OC)c2)c(OC)c1,.,.,.,.,.,.,/,/,/
CCn1ncc(/C=N/NC(=O)c2ccc3c(c2)OCO3)c1C,.,.,.,.,.,.,/,/,/
CCc1ccc(CN(C)C(=O)c2cc(=O)c3ccccc3o2)cc1,.,.,.,.,.,.,/,/,/
Cc1csc2sc(-c3ccnc(SCC(=O)NCc4ccccc4)n3)c(C)c12,-9.2,.,.,.,.,.,.,.,32%
Cc1ccc(NC(=O)CSCC(=O)NNC(=O)c2nn(C)c(=O)c3ccccc23)cc1,/,/,/,/,.,/,/,/,/
Oc1ccc(/C=N/Nc2ncc(Cl)cc2Cl)cc1,.,.,.,.,.,.,/,/,/
CCOC(=O)C1=C(C)N=c2s/c(=C\c3ccc(OCC(=O)O)cc3)c(=O)n2C1c1ccc(OC(C)C)cc1 (stereo not drawn),.,.,.,.,.,.,.,.,.
CN1c2ccccc2C2(C)CCCC3=Cc4cccc([N+](=O)[O-])c4OC312 (stereo not drawn),-10,.,.,.,.,.,57%,.,35%
Cc1ccc(OCC(=O)Nc2cc(NC(=O)COc3ccc(C)c(C)c3)cc(C(=O)O)c2)cc1C,.,.,.,.,.,.,.,.,.
O=C(O)CSc1cc(NS(=O)(=O)c2ccc(Br)cc2)c2ccccc2c1O,.,.,.,.,.,.,.,.,28.5%
CO/N=C/C(C#N)=C/c1cc(C(=O)c2ccccc2)cn1C,.,.,.,.,.,.,/,/,/
CCCCC(=O)NC(=S)Nc1ccc(S(=O)(=O)N2CCCC2)cc1,.,.,.,.,.,.,/,/,/
Fc1ccccc1Cc1noc(CN2CCN(Cc3ccc4c(c3)OCO4)CC2)n1,.,.,.,.,.,.,/,/,/
CC1Cc2ccccc2N1C(=O)c1ccc(N2CCCCC2)c([N+](=O)[O-])c1 (stereo not drawn),-11,.,.,.,.,.,49%,.,25%
CCCC1/C(=N/O)CC(c2ccccc2)NC1c1ccccc1 (stereo not drawn),.,.,.,.,.,.,/,/,/
COc1ccc(C2=NCC(CSc3nnc(-c4ccc5c(c4)OCO5)o3)S2)cc1 (stereo not drawn),.,.,.,.,.,.,.,.,.
Cc1ccccc1N1CCN(c2ncnc3scc(-c4cccs4)c23)CC1,-14,.,.,.,.,.,44%,.,.
CCOc1cccnc1Sc1ccccc1,.,.,.,.,.,.,/,/,/
SMILES,KCNK9 inh,hERG rescue,KCNQ1 pot,KCNQ1 block,KCNK3 block,Kir21 inh,KCNK9 block conf,Kir2-1 spec,HEK293 Tl ctr
COc1cccc(NC(=O)c2ncc(Cl)c(Cl)c2Cl)c1,.,.,.,.,.,.,/,/,/
COc1ccc(OC)c(NS(=O)(=O)c2cccc3cccnc23)c1,.,.,.,.,.,.,/,/,/
Cc1nn(-c2ccccc2)c(C)c1/C=N/NC(=O)CSc1nnc(SCc2cccc3ccccc23)s1,.,.,.,.,.,.,/,/,/
O=C(Sc1ccc(Cl)cc1)c1cccc(Cn2cc(C(F)(F)F)ccc2=O)c1,-14,.,.,.,.,.,34%,.,34%
Cc1ccc([N+](=O)[O-])cc1N=Nc1c(C)[nH]n(C(N)=S)c1=O,.,.,.,.,.,.,/,/,/
Cc1cc(C)c(S(C)(=O)=O)c(S(=O)(=O)c2ccc(Cl)cc2)n1,.,.,.,.,.,.,/,/,/
CCn1c(SCC(=O)N2CCCCC2)nc2c(c1=O)SCC2,.,.,.,.,.,.,/,/,/
Cc1ccc([N+](=O)[O-])c(OCCN2CCNCC2)c1,.,.,.,.,.,.,.,.,.
COc1ccc2[nH]c(C)c(CCN(Cc3cccs3)C(=S)Nc3ccc(F)cc3)c2c1,-11.8,.,.,6,-16.7,.,42.0%,.,27.0%
Cc1ccc(C)c(C(=O)CC2(O)C(=O)N(C)c3ccccc32)c1 (stereo not drawn),.,.,.,.,.,.,/,/,/
O=C(CNC(=O)c1ccc(Cl)cc1Cl)OCCCn1c(=O)[nH]c2ccccc21,.,.,.,.,.,.,/,/,/
C[C@H](NC(N)=O)C(=O)Nc1ccc(OCc2ccccc2)cc1,.,.,.,.,.,.,/,/,/
Cc1cc(C)c(-c2csc(NC(=O)C3=COCCO3)n2)c(C)c1,.,.,.,.,.,.,.,.,.
CC(=O)Nc1cccc(N=NN2CCCCC2)c1,.,.,.,.,.,.,/,/,/
O=C(Nc1nc(-c2ccccc2)nc2ccccc12)c1ccc(F)cc1,-8.4,.,.,.,.,.,30%,.,.
CCOC(=O)C1(Cc2ccccc2C(F)(F)F)CCN(Cc2ccc(COC)o2)CC1,.,.,.,.,.,.,.,.,.
Cc1ccc(S(=O)(=O)CCC(=O)OCCOc2cccc(Br)c2)cc1,/,/,/,/,.,/,/,/,/
O=S(=O)(c1ccc(Cl)nc1)N1CCN(Cc2ccc3c(c2)OCO3)CC1,.,.,.,.,.,.,/,/,/

# Bioassay records deposited in PubChem by Johns Hopkins Ion Channel Center.
